Measured values taken from ChEMBL document CHEMBL1129648, “Synthesis and selective coronary vasodilatory activity of 3,4-dihydro-2,2-bis(methoxymethyl)-2H-1-benzopyran-3-ol derivatives: novel potassium channel openers” (J Med Chem, 1996).

Legend:
Canis familiaris = assay: Dose causing a 50% increase of coronary blood flow in anesthetized dogs relative to the flow increase caused by injection of 1 microg of nifedipine (100%) after intracoronary administration.; format: functional, Canis lupus familiaris, Coronary artery
Outline: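 Anesthetized dogs; compound dissolved in 30% DMF, diluted with saline, injected into the coronary artery. Perfusion pressure and systemic blood pressure measured by pressure transducers.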

[1] = Ratio of vasorelaxant effect on KCl-Induced contraction of rat aorta to that of porcine coronary artery; format: functional
Rattus norvegicus = species: Rattus norvegicus; assay: Vasorelaxant effect on KCl-Induced contraction of rat aorta; format: functional
Outline: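 Isolated strips in Krebs-Henseleit solution, 37 °C, gassed with 95% O2/5% CO2, under 1 g resting load; isometric tension recorded. Strips contracted with 30 or 40 mM KCl. Cumulative concentration-relaxation curves; mean IC50 taken as concentration giving 50% relaxation of the KCl-induced contraction.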

[2] = Vasorelaxant effect on KCl-Induced contraction of porcine coronary artery vs rat aorta; format: functional
Outline: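 Isolated porcine coronary artery and rat aortic strips in organ bath, Krebs-Henseleit solution, 37 °C, gassed 95% O2/5% CO2; isometric tension under 1 g resting load. Strips contracted with 30 or 40 mM KCl. Mean IC50 (50% relaxation of KCl-induced contraction) from concentration-relaxation curves in each tissue.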

Sus scrofa = species: Sus scrofa; assay: Vasorelaxant effect on KCl-Induced contraction of porcine coronary artery; format: functional

Question: With `COCC1(COC)Oc2ccc(C#N)cc2[C@@H](N=C(NC#N)c2ccccc2)[C@@H]1O` as the molecule, how does the ED50 (Canis familiaris) read?
Answer: 5.4 µg

Question: For `COCC1(COC)Oc2ccc(C#N)cc2[C@@H](Nc2ccc(=O)n(CCSC)n2)[C@@H]1O`, which ED50 (Canis familiaris) is on record?
Answer: 3.3 µg

Question: Which ED50 (Canis familiaris) does the source give for `COCC1(COC)Oc2ccc([N+](=O)[O-])cc2[C@@H](N=C(NC#N)c2cccnc2)[C@@H]1O` here?
Answer: 4.4 µg

Question: Which ED50 (Canis familiaris) does the source give for `CCOCC1(COCC)Oc2ccc(C#N)cc2[C@@H](N=C(NC#N)c2cccnc2)[C@@H]1O` here?
Answer: >30 µg

Question: Which ED50 (Canis familiaris) does the source give for `COCC1(COC)Oc2ccc(C#N)cc2[C@@H](Nc2ccc(=O)n(CC(=O)O)n2)[C@@H]1O` here?
Answer: >30 µg

Question: With `COCC1(COC)Oc2ccc(C#N)cc2[C@@H](Nc2ccc(=O)n(CC[N+](=O)[O-])n2)[C@@H]1O` as the molecule, how does the ED50 (Canis familiaris) read?
Answer: 1.6 µg

Question: With `COCC1(COC)Oc2ccc(Br)cc2[C@@H](Nc2ccc(=O)n(C)n2)[C@@H]1O` as the molecule, how does the ED50 (Canis familiaris) read?
Answer: 2.3 µg

Question: With `COCC1(COC)Oc2ccc(C#N)cc2[C@@H](NC(=O)Nc2ccccc2)[C@@H]1O` as the molecule, how does the ED50 (Canis familiaris) read?
Answer: >30 µg

Question: With `COCC1(COC)Oc2ccc(C#N)cc2[C@@H](N=C(NC#N)c2cccnc2)[C@@H]1O` as the molecule, how does the ED50 (Canis familiaris) read?
Answer: 14 µg

Question: With `COCC1(COC)Oc2ccc(Br)cc2[C@@H](N=C(NC#N)c2cccnc2)[C@@H]1O` as the molecule, how does the ED50 (Canis familiaris) read?
Answer: 20 µg

Question: Which ED50 (Canis familiaris) does the source give for `COCC1(COC)Oc2ccc(C#N)cc2[C@@H](Nc2ccc(=O)n(CC3CC3)n2)[C@@H]1O` here?
Answer: 1.5 µg

Question: Which ED50 (Canis familiaris) does the source give for `COCC1(COC)Oc2ccc(C#N)cc2[C@@H](Oc2ccc(=O)n(C)n2)[C@@H]1O` here?
Answer: 6.4 µg

Question: Which ED50 (Canis familiaris) does the source give for `COCC1(COC)Oc2ccc(C#N)cc2[C@@H](Nc2ccc(=O)n(CCF)n2)[C@@H]1O` here?
Answer: 1.8 µg

Question: Which ED50 (Canis familiaris) does the source give for `N#CNC(=N[C@@H]1c2cc(C#N)ccc2OC2(COCOC2)[C@H]1O)c1cccnc1` here?
Answer: >30 µg

Question: Which ED50 (Canis familiaris) does the source give for `COCC1(COC)Oc2ccc([N+](=O)[O-])cc2[C@@H](Nc2ccc(=O)n(C)n2)[C@@H]1O` here?
Answer: 1.1 µg

Question: For `COCC1(C)Oc2ccc(C#N)cc2[C@@H](N=C(NC#N)c2cccnc2)[C@@H]1O` (stereo partly drawn), which ED50 (Canis familiaris) is on record?
Answer: 17 µg

Question: Which ED50 (Canis familiaris) does the source give for `COCC1(COC)Oc2ccc(C#N)cc2[C@@H](Nc2ccc(=O)n(Cc3ccccc3)n2)[C@@H]1O` here?
Answer: 28 µg

Question: Which ED50 (Canis familiaris) does the source give for `CC1(C)Oc2ccc(C#N)cc2[C@@H](N=C(NC#N)c2cccnc2)[C@@H]1O` here?
Answer: 1.3 µg

Question: With `COCC1(COC)Oc2ccc(C#N)cc2[C@@H](Nc2ccc(=O)n(C(C)C)n2)[C@@H]1O` as the molecule, how does the ED50 (Canis familiaris) read?
Answer: 1.3 µg

Question: Which ED50 (Canis familiaris) does the source give for `COCC1(COC)Oc2ccc(C#N)cc2[C@@H](Nc2ccc(=S)n(C)n2)[C@@H]1O` here?
Answer: 24 µg

Question: Which ED50 (Canis familiaris) does the source give for `COCC1(COC)Oc2ccc(C#N)cc2[C@@H](Nc2ccc(=O)n(-c3ccc([N+](=O)[O-])cc3)n2)[C@@H]1O` here?
Answer: >30 µg

Question: Which ED50 (Canis familiaris) does the source give for `COCC1(COC)Oc2ccc(C#N)cc2[C@@H](Nc2ccc(=O)n(CC#N)n2)[C@@H]1O` here?
Answer: 5 µg

Question: With `CCn1nc(N[C@@H]2c3cc(C#N)ccc3OC(COC)(COC)[C@H]2O)ccc1=O` as the molecule, how does the ED50 (Canis familiaris) read?
Answer: 0.57 µg

Question: Which ED50 (Canis familiaris) does the source give for `C=CCn1nc(N[C@@H]2c3cc(C#N)ccc3OC(COC)(COC)[C@H]2O)ccc1=O` here?
Answer: 1.2 µg

Question: Which ED50 (Canis familiaris) does the source give for `CCCC1(C)Oc2ccc(C#N)cc2[C@@H](N=C(NC#N)c2cccnc2)[C@@H]1O` (stereo partly drawn) here?
Answer: 20 µg

Question: Which ED50 (Canis familiaris) does the source give for `COCC1(COC)Oc2ccc(C#N)cc2[C@@H](N=C(NC#N)Nc2ccccc2)[C@@H]1O` here?
Answer: >30 µg

Question: With `COCC1(COC)Oc2ccc(C#N)cc2[C@@H](Nc2ccc(=O)n(C)n2)[C@@H]1O` as the molecule, how does the Ratio [1] read?
Answer: 2.73

Question: What about the IC50 (Rattus norvegicus) of the same molecule?
Answer: 300 nM

Question: And the ED50 (Canis familiaris)?
Answer: 0.58 µg

Question: With `COCC1(COC)Oc2ccc(C#N)cc2[C@@H](N=C(C)NC#N)[C@@H]1O` as the molecule, how does the ED50 (Canis familiaris) read?
Answer: 6 µg

Question: For `CCCn1nc(N[C@@H]2c3cc(C#N)ccc3OC(COC)(COC)[C@H]2O)ccc1=O`, which ED50 (Canis familiaris) is on record?
Answer: 1.5 µg

Question: For `COCC1(COC)Oc2ccc(C#N)cc2[C@@H](Nc2ccc(=O)n(CC(F)(F)F)n2)[C@@H]1O`, which ED50 (Canis familiaris) is on record?
Answer: 6.4 µg

Question: With `COCC1(COC)Oc2ccc(C#N)cc2[C@@H](Nc2ccc(=O)n(CCC(=O)OC)n2)[C@@H]1O` as the molecule, how does the ED50 (Canis familiaris) read?
Answer: 2.3 µg

Question: With `COCC1(COC)Oc2ccc(C#N)cc2[C@@H](NC(=O)c2cccnc2)[C@@H]1O` as the molecule, how does the ED50 (Canis familiaris) read?
Answer: 14 µg

Question: With `CC1(COc2ccccc2)Oc2ccc(C#N)cc2[C@@H](N=C(NC#N)c2cccnc2)[C@@H]1O` (stereo partly drawn) as the molecule, how does the ED50 (Canis familiaris) read?
Answer: >30 µg

Question: Which ED50 (Canis familiaris) does the source give for `CCCCCCCn1nc(N[C@@H]2c3cc(C#N)ccc3OC(COC)(COC)[C@H]2O)ccc1=O` here?
Answer: 13 µg

Question: Which ED50 (Canis familiaris) does the source give for `COCC1(COC)Oc2ccc(C#N)cc2[C@@H](Nc2ccc(O)nn2)[C@@H]1O` here?
Answer: 6.2 µg

Question: Which ED50 (Canis familiaris) does the source give for `COCC1(COC)Oc2ccc(C#N)cc2[C@@H](Nc2ccc(=O)n(CC(=O)OC)n2)[C@@H]1O` here?
Answer: 17 µg

Question: For `COCCn1nc(N[C@@H]2c3cc(C#N)ccc3OC(COC)(COC)[C@H]2O)ccc1=O`, which ED50 (Canis familiaris) is on record?
Answer: 4.1 µg

Question: Which results are given for `CC1(C)Oc2ccc(C#N)cc2[C@@H](N2CCCC2=O)[C@@H]1O` [LEVCROMAKALIM]?
Answer: Ratio [2]: 0.81; IC50 (Rattus norvegicus): 290 nM; IC50 (Sus scrofa): 360 nM

Question: For `O=C(NCCO[N+](=O)[O-])c1cccnc1` [NICORANDIL], which Ratio [1] is on record?
Answer: 4.06

Question: What about the IC50 (Rattus norvegicus) of the same molecule?
Answer: 13000 nM

Question: And the IC50 (Sus scrofa)?
Answer: 3200 nM

Question: Which results are given for `COC(=O)C1=C(C)NC(C)=C(C(=O)OC)C1c1ccccc1[N+](=O)[O-]` [NIFEDIPINE]?
Answer: Ratio [2]: 1; IC50 (Rattus norvegicus): 3.6 nM; IC50 (Sus scrofa): 3.6 nM
